# Source: ChEMBL document CHEMBL1135786, “Anti-AIDS agents 49. Synthesis, anti-HIV, and anti-fusion activities of IC9564 analogues based on betulinic acid” (J Med Chem, 2002)
# What was measured:
# Assay type in all cases: functional, organism-based
# [1] = test system: Human immunodeficiency virus 1; experiment: Anti HIV-1 activity against the virus NL4-3 using MAGI assay; conditions: Human immunodeficiency virus 1, MAGI
# Summary of the method: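 HeLa-CD4/CCR5/β-gal indicator cells seeded at 10 000/well, grown 1 day in DMEM with G418 (500 µg/mL) and hygromycin (250 µg/mL). Infected with virus dilutions in presence of graded compound concentrations, 2 days at 37 °C. Fixed (1% formaldehyde, 0.2% glutaraldehyde), X-gal stained (0.4 mg/mL). Blue (Tat-expressing) cells counted; EC50 = concentration halving infected-cell number.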
# [2] = test system: Human immunodeficiency virus 1; experiment: Anti HIV-1 activity against the virus NL4-3 using fusion assay
# Summary of the method: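 COS cells (10⁶) electroporated (950 µF, […]) with 2 µg vector expressing HIV-1 NL4-3 envelope, cultured 1 day. Then 10⁴ transfected cells mixed with 7 × 10⁴ MOLT-4 cells. Graded compound concentrations added, 24 h at 37 °C. Multinucleated syncytia counted microscopically over entire well; EC50 from syncytium inhibition.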
# [3] = test system: Human immunodeficiency virus 1; experiment: Anti HIV-1 activity against infected H9 lymphocyte cells; conditions: Human immunodeficiency virus 1, H9
# Summary of the method: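 HIV-1 acutely infected H9 lymphocytes cultured with the test agent; EC50 (µM) reported.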
SMILES,EC50 [1] [nM],EC50 [2] [µM],EC50 [3] [µM]
C=C(C)[C@@H]1CC[C@]2(C(=O)NCCCCCCCC(=O)OC)CC[C@]3(C)[C@H](CC[C@@H]4[C@@]5(C)CC[C@H](OC(C)=O)C(C)(C)[C@@H]5CC[C@]43C)[C@@H]12,29100,> 31,–
C=C(C)[C@@H]1CC[C@]2(C(=O)NCCCCCCCC(=O)N[C@@H](CC(C)C)[C@H](O)CC(=O)O)CC[C@]3(C)[C@H](CC[C@@H]4[C@@]5(C)CC[C@H](O)C(C)(C)[C@@H]5CC[C@]43C)[C@@H]12,400,0.66,–
C=C(C)[C@@H]1CC[C@]2(C(=O)NCCCCCCCCCCC(=O)N[C@@H](CC(C)C)C(=O)O)CC[C@]3(C)[C@H](CC[C@@H]4[C@@]5(C)CC[C@H](O)C(C)(C)[C@@H]5CC[C@]43C)[C@@H]12,460,0.33,–
CC(=O)O[C@H]1CC[C@]2(C)[C@H]3CC[C@@H]4[C@H]5[C@H](C(C)C)CC[C@]5(C(=O)NCCCCCCCC(=O)N[C@@H](CC(C)C)[C@H](O)CC(=O)OCc5ccccc5)CC[C@@]4(C)[C@]3(C)CC[C@H]2C1(C)C,> 28000,> 22,–
C=C(C)[C@@H]1CC[C@]2(C(=O)NCCCCCCCCCCC(=O)O)CC[C@]3(C)[C@H](CC[C@@H]4[C@@]5(C)CC[C@H](O)C(C)(C)[C@@H]5CC[C@]43C)[C@@H]12,700,0.31,–
C=C(C)[C@@H]1CC[C@]2(C(=O)N[C@@H](CC(C)C)C(=O)O)CC[C@]3(C)[C@H](CC[C@@H]4[C@@]5(C)CC[C@H](O)C(C)(C)[C@@H]5CC[C@]43C)[C@@H]12,–,5.48,3.22
C=C(C)[C@@H]1CC[C@]2(C(=O)NCCC(=O)O)CC[C@]3(C)[C@H](CC[C@@H]4[C@@]5(C)CC[C@H](O)C(C)(C)[C@@H]5CC[C@]43C)[C@@H]12,> 47000,> 38,–
C=C(C)[C@@H]1CC[C@]2(C(=O)NCCC(=O)OC)CC[C@]3(C)[C@H](CC[C@@H]4[C@@]5(C)CC[C@H](OC(C)=O)C(C)(C)[C@@H]5CC[C@]43C)[C@@H]12,26700,21.4,–
C=C(C)[C@@H]1CC[C@]2(C(=O)NCCCCCCCCCCC(=O)N[C@@H](CC(C)C)C(=O)OC)CC[C@]3(C)[C@H](CC[C@@H]4[C@@]5(C)CC[C@H](O)C(C)(C)[C@@H]5CC[C@]43C)[C@@H]12,> 32000,> 26,–
C=C(C)[C@@H]1CC[C@]2(C(=O)NCCC(=O)N[C@@H](CC(C)C)C(=O)OC)CC[C@]3(C)[C@H](CC[C@@H]4[C@@]5(C)CC[C@H](O)C(C)(C)[C@@H]5CC[C@]43C)[C@@H]12,> 38000,7.63,–
C=C(C)[C@@H]1CC[C@]2(C(=O)NCCCCCCCCCCC(=O)OC)CC[C@]3(C)[C@H](CC[C@@H]4[C@@]5(C)CC[C@H](OC(C)=O)C(C)(C)[C@@H]5CC[C@]43C)[C@@H]12,10200,> 29,–
C=C(C)[C@@H]1CC[C@]2(C(=O)NCCC(=O)N[C@@H](CC(C)C)C(=O)O)CC[C@]3(C)[C@H](CC[C@@H]4[C@@]5(C)CC[C@H](O)C(C)(C)[C@@H]5CC[C@]43C)[C@@H]12,> 39000,> 31,–
C=C(C)[C@@H]1CC[C@]2(C(=O)NCCCCCCCC(=O)N[C@@H](CC(C)C)C(=O)O)CC[C@]3(C)[C@H](CC[C@@H]4[C@@]5(C)CC[C@H](O)C(C)(C)[C@@H]5CC[C@]43C)[C@@H]12,1380,1.1,–
C=C(C)[C@@H]1CC[C@]2(C(=O)NCCCCCCCC(=O)N[C@@H](CC(C)C)C(=O)OC)CC[C@]3(C)[C@H](CC[C@@H]4[C@@]5(C)CC[C@H](O)C(C)(C)[C@@H]5CC[C@]43C)[C@@H]12,520,0.86,–
C=C(C)[C@@H]1CC[C@]2(C(=O)N[C@@H](CC(C)C)C(=O)OC)CC[C@]3(C)[C@H](CC[C@@H]4[C@@]5(C)CC[C@H](OC(C)=O)C(C)(C)[C@@H]5CC[C@]43C)[C@@H]12,> 40000,> 32,–
CC(C)C[C@H](NC(=O)CCCCCCCNC(=O)[C@]12CC[C@@H](C(C)C)[C@@H]1[C@H]1CC[C@@H]3[C@@]4(C)CC[C@H](O)C(C)(C)[C@@H]4CC[C@@]3(C)[C@]1(C)CC2)[C@H](O)CC(=O)O,330,0.4,–
Cc1cn([C@H]2C[C@H](N=[N+]=[N-])[C@@H](CO)O2)c(=O)[nH]c1=O [ZIDOVUDINE],75,> 75,–
